Screening data from PubChem.
Compounds with a hit are over-represented: about 2.1% of the library has one in this group of screens.
XiGFP reactiv – X-chromosome reactivation activator. XiGFP mouse fibroblasts, % GFP-positive cells imaging, 3 d; cells co-treated with 5-aza-dC sensitizer; scaled so ellipticine positive control = 100%. activation, % at 7.58 µM. 360,000 compounds, 0.055% hits;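 active = mean normalized replicate activation at least 10% and every replicate at or above 10%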;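 note: 0% = median of on-plate neutral control wells and 100% = ellipticine 6 µM median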
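System: SV40-immortalized XiGFP fibroblast cells, line 68-5-11 / Incubation: 3-day compound exposure, then 15 min fixation at room temperature / Compound: single concentration per compound, delivered by pin transfer / Buffer or medium: DMEM plus 5-aza-dC sensitizer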
GSIS activator – primary screen for activators of insulin secretion dependent on glucose, INS-1E cells, GLuc reporter luminescence | INS-1E GLuc reporter insulin secretion, 2-3 h | activation, % at 16.6 µM | 370,000 compounds, 0.61% hits;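 active = lowest replicate activation of at least 40%, so every replicate reaches that level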;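 note: 0% = median of neutral control wells and 100% = median of IBMX positive control wells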
PGC1a acetyl inh – lowers PGC1a acetylation signal in U2OS cells. AlphaScreen anti-acetyl-lysine; with virally co-expressed GCN5 acetyltransferase. inhibition, % at 15.6 µM. 350,000 compounds, 0.17% hits;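 active = every replicate shows inhibition of at least 40%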;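 note: 0% = neutral control wells and 100% = positive control wells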
EWS-Fli inh – EWS/Fli transcriptional activity inhibition; A673 NR0B1-luciferase reporter, viability-normalised; inhibition, % at 12.6 µM; 350,000 compounds, 0.67% hits; AID 651661;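 active = mean inhibition of at least 50% after viability correction, with every replicate also passing that limit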;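 note: firefly luciferase signal divided by Alamar Blue viability fluorescence both relative to DMSO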
PAX8 inh HTS – inhibitors of PAX8 transcriptional activity in RMG-I cells; 360,000 compounds, 1.2% hits; inhibition, % at 12.6 µM; RMG-I TPO-luciferase reporter, SteadyGlo, 24 h;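 active = mean replicate inhibition at least 60% with every replicate also reaching 60%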;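 note: luciferase light reporting Pax8 driven TPO promoter activity; plate controls were median of neutral control wells for no effect and mitoxantrone controls for full effect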
AF4-AF9 inh – MLL-AF4/AF9 protein interaction inhibition. AID 651704. P42568. AlphaScreen, biotin-AF4 peptide binding to FLAG-AF9. inhibition, % at 10 µM. 350,000 compounds, 0.47% hits;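 active = every replicate reaching a set inhibition limit, whatever the replicate mean, cut at about 25% in these data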;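 note: 0% = plate neutral control median and 100% = total signal loss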
Target sequence (P42568 whole entry, looked up): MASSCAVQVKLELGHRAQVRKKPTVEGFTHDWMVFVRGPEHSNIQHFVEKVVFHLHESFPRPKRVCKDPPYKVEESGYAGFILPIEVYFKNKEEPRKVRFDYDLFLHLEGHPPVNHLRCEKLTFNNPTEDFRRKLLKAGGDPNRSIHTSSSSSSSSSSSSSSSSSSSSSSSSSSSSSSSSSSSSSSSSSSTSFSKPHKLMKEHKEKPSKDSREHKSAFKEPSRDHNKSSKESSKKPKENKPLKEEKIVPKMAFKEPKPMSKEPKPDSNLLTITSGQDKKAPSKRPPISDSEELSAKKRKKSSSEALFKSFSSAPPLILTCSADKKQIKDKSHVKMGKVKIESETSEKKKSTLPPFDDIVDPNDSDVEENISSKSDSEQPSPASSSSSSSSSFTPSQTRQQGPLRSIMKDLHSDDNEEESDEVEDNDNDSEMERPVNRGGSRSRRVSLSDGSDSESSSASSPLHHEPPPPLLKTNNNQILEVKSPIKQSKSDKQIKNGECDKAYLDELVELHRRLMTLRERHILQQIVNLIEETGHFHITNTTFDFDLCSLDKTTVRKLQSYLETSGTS
* marks the source's active call; other numbers are inactive results; . = no result shown.

SMILES	XiGFP reactiv	GSIS activator	PGC1a acetyl inh	EWS-Fli inh	PAX8 inh HTS	AF4-AF9 inh
O=C(Nc1ccc2c(c1)[C@@H]1C[C@H](CC(=O)N3CCCCC3)O[C@H](CO)[C@@H]1O2)Nc1ccccc1F	0	-6	-24	-4	17	-3
O=[N+]([O-])c1ccccc1NCCNc1ncc(C(F)(F)F)cc1Cl	.	-1	-29	.	.	.
O=C(Cc1nn[nH]n1)NCc1ccccc1Cl	.	.	-6	.	.	.
COc1ccc(N2CCN(Cc3nc(-c4ccc(Cl)cc4Cl)no3)CC2)cc1	.	-14	11	.	.	.
CC(Cl)C(=O)N1c2ccccc2CCc2ccccc21 (centres undefined)	0	-1	-15	14	17	0
COc1ccc(C2c3ccc4ccccc4c3Oc3ncn(CCCN(C)C)c(=N)c32)cc1 (centres undefined)	0	0	-23	63*	10	33*
C[C@@H]1CCCCO[C@H](CN(C)C(=O)Nc2ccc(F)cc2)[C@H](C)CN([C@@H](C)CO)C(=O)c2cc(NC(=O)Nc3ccc4c(c3)OCO4)ccc2O1	0	6	3	-58	9	1
Cc1[nH]c2ccccc2c1C(=O)CSc1nnc(C2CC2)o1	0	16	7	-65	-35	26*
Cc1cc(SCC(=O)NCCN2C(=O)CSC2=O)nc2c(C)cccc12	.	46*	.	.	.	.
COCC(=O)N(C)C[C@@H]1Oc2cc(C#CCC3CCCC3)ccc2S(=O)(=O)N([C@@H](C)CO)C[C@H]1C	0	-2	3	9	71*	10
O=C(Nc1ccccc1)N1CCCCN2[C@H](CO)[C@H](c3ccc(C#Cc4ccccc4)cc3)[C@H]2C1	0	-34	-5	63*	109*	11
COc1cccc(C(=O)c2cc3cc(Cl)ccc3[nH]2)c1	0	-2	.	-92	-79	-8
C[C@@H]1CN([C@@H](C)CO)C(=O)c2cc(NC(=O)Nc3ccc(F)cc3)ccc2O[C@@H](C)CCCCO[C@@H]1CN(C)C(=O)Nc1ccc2c(c1)OCO2	0	21	-10	10	1	1
C/C(=N\NC(=O)c1ccccc1)c1ccc(N2CCCCC2)cc1	0	.	-1	-110	21	-3
COc1cc(-c2cnc3c(NC=O)cc(-c4ccsc4)cn23)cc(OC)c1OC	2	-12	0	56*	.	1
COc1ccc(NC(=O)N[C@@H]2CC[C@H](CCNC(=O)c3cc(Cl)cc(Cl)c3)O[C@H]2CO)cc1	0	-2	-2	4	-10	0
O=C(Cc1ccccn1)N1CC2(C1)[C@H](c1ccccc1)[C@@H](CO)N2C(=O)c1ccncc1	0	13	-3	-7	1	-3
CC(C)c1[nH]nc2c1C(c1ccccc1)NC2=O (centres undefined)	0	44*	.	-14	3	.
COc1cc(C(F)(F)F)c(C(=O)NCc2cccc(Cl)c2)cn1	0	48*	-3	-4	6	-2
O=C(C[C@H]1CC[C@H]2[C@@H](COC[C@@H](O)CN2S(=O)(=O)c2cccc(Cl)c2)O1)N1CCCCC1	0	2	0	-4	-5	-3
C=CCn1c(SC(F)F)nc2scc(-c3ccco3)c2c1=O	0	5	-11	13	82*	-4
C[C@@H]1CCCCO[C@@H](CN(C)Cc2ccc3c(c2)OCO3)[C@@H](C)CN([C@@H](C)CO)C(=O)c2cc(NC(=O)Nc3ccc(C(F)(F)F)cc3)ccc2O1	0	-23	7	4	77*	3
CC1NC(=O)NC1CCCCCC(=O)NCCc1ccccc1 (centres undefined)	.	-14	1	5	.	77*
Cc1ccc(C(=O)NC2CCCCN(C)C2=O)cc1 (centres undefined)	0	7	.	-24	-34	.
CCCOc1c(OC)cccc1C1CC(=O)Nc2cc3c(cc21)OCO3 (centres undefined)	.	.	-15	.	.	.
SMILES	XiGFP reactiv	GSIS activator	PGC1a acetyl inh	EWS-Fli inh	PAX8 inh HTS	AF4-AF9 inh
COc1ccc(CN(C)C[C@H]2Oc3ccc(NC(=O)c4ccncc4)cc3CC(=O)N([C@@H](C)CO)C[C@H]2C)cc1	0	-5	-4	.	-9	-1
O=C(Nc1ccc(F)cc1)N1CCCCN2[C@@H](CO)[C@@H](c3ccc(-c4cccc(F)c4)cc3)[C@@H]2C1	0	-9	-18	72*	106*	6
CCOc1cc2c(cc1O)CCC1C2CCC2(C)C(O)CCC12 (centres undefined)	4	-12	.	55*	15	2
C[C@@H]1CCCCO[C@H](CN(C)Cc2ccc(Cl)c(Cl)c2)[C@@H](C)CN([C@H](C)CO)C(=O)c2cc(NC(=O)Nc3ccc(F)cc3)ccc2O1	0	-3	16	0	22	0
C[C@@H]1CCCCO[C@@H](CN(C)Cc2ccc(C(F)(F)F)cc2)[C@H](C)CN([C@H](C)CO)C(=O)c2cc(NC(=O)c3ccccc3)ccc2O1	-1	-14	-26	22	91*	0
CCN(CC)CCC(=O)N1C/C(=C/c2ccccc2)C(=O)/C(=C\c2ccccc2)C1	0	-16	.	82*	-13	-2
NC(=O)c1ccsc1NC(=O)COC(=O)CNC(=O)c1ccc(Cl)cc1	0	50*	-1	10	8	0
Cc1ccc(-c2ccc(C3[C@H]4CNC[C@@H]3N4Cc3cccc(F)c3)cc2)cc1 (some centres undefined)	0	-3	8	-9	-1	1
C[C@@H]1CN([C@@H](C)CO)C(=O)c2cccc(NS(=O)(=O)c3ccc(F)cc3)c2O[C@@H]1CN(C)C(=O)Nc1cccc2ccccc12	0	-10	-5	4	.	2
CC1(C)CC2CC(C)(CN2/C=C2/CCCCC2=O)C1 (centres undefined)	0	-1	-2	1	-16	32*
C[C@H]1CCCCO[C@H](CN(C)C(=O)Nc2ccc(C(F)(F)F)cc2)[C@@H](C)CN([C@@H](C)CO)C(=O)c2cc(NC(=O)CCC(F)(F)F)ccc2O1	-1	-6	11	-3	87*	0
Cc1ccc(S(=O)(=O)N(C)C[C@@H]2OCCCC[C@H](C)Oc3ccc(NS(=O)(=O)c4ccc(Cl)cc4)cc3C(=O)N([C@H](C)CO)C[C@@H]2C)cc1	0	-35	-9	19	74*	-1
O=C(Nc1ncn[nH]1)c1ccc(Cl)cc1Cl	0	-1	.	0	-11	1
COc1ccc(/C=C/C(=O)NCCc2ccc(OC)c(OC)c2)cc1	0	29	.	.	-5	.
CCCCC(=O)N1CCN(c2ccc(OC)cc2[N+](=O)[O-])CC1	0	5	.	14	87*	-13
